For 59 molecules, Activity and Ki results are on record in ChEMBL document CHEMBL1149618, “Selection, synthesis, and structure-activity relationship of tetrahydropyrido[4,3-d]pyrimidine-2,4-diones as human GnRH receptor antagonists” (Bioorg Med Chem, 2007).

Activity calls are given as the source filed them. The rule behind the calls is not given here.

In the first assay the target is T1, Gonadotropin-releasing hormone receptor (Homo sapiens) (UniProt P30968).
T1 sequence (whole entry): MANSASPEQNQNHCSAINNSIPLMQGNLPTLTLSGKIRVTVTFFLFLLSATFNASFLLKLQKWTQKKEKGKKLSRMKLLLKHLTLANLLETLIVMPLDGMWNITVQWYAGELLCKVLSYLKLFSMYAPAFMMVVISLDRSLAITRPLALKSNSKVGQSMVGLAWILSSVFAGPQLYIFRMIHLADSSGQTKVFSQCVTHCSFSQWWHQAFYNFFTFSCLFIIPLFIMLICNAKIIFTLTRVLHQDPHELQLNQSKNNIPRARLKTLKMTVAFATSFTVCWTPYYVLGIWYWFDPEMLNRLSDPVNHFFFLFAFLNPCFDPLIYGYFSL
Kind of assay: (§1) Displacement of [125I]His5,D-Tyr6]GnRH from human cloned GnRH receptor transfected in COS7 cells. The conditions noted are these: COS-7. It counts as cell-based. The procedure, abridged: (§2)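 Competition binding against the radiolabelled GnRH agonist at the cloned human GnRH receptor, following a previously published method. Only compounds above 85% UV purity at 220 and 254 nm by LC–MS were assayed. Each compound was tested at least twice.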
In general terms: Loss of bound radioactivity is the signal in a displacement assay; it reports binding, not function.
Regarding `COc1ccccc1CN1CCc2c(c(=O)n(CCN(C)CCc3ccccn3)c(=O)n2Cc2c(F)cccc2F)C1`, the outcome was inactive.

For the next assay, the target named is T2, Gonadotropin-releasing hormone receptor (Homo sapiens, UniProt P30968).
T2 sequence (P30968 whole entry): T1 sequence (whole entry)
The assay is described as §1.
Conditions: not given
The class given is cell-based, COS-7. In outline: as §2
With `Cc1ccc(CN2CCc3c(c(=O)n(CC4CCCCN4)c(=O)n3Cc3c(F)cccc3F)C2)c(C)c1` (centres undefined), the Ki – broadly, the equilibrium dissociation constant of an inhibitor or competing ligand from its target – was more than 10 µM.

In turn, `O=c1c2c(n(Cc3c(F)cccc3F)c(=O)n1C[C@H]1CCCN1)CCN(Cc1ccc(Cl)cc1)C2` had a Ki of more than 10 µM.

The molecule `Cc1c(CN2CCc3c(c(=O)n(CCN(C)CCc4ccccn4)c(=O)n3C)C2)sc2ccccc12` gave a Ki of more than 10 µM.

As to `Cc1ccc(CN2CCc3c(c(=O)n(CC4CCCN(CCc5ccccn5)C4)c(=O)n3Cc3c(F)cccc3F)C2)c(C)c1` (centres undefined), the affinity corresponds to a Ki of 0.6 µM.

`O=c1c2c(n(Cc3c(F)cccc3F)c(=O)n1C[C@H]1CCCN1C1CCCC1)CCN(Cc1ccc(Cl)cc1)C2`: the Ki was 1.37 µM.

Molecule `Cc1ccc(CN2CCc3c(c(=O)n(CCN(C)CCc4ccccn4)c(=O)n3Cc3c(F)cccc3F)C2)cc1` returned a Ki of 0.035 µM.

Consider `O=c1c2c(n(Cc3c(F)cccc3F)c(=O)n1C[C@@H]1CCCCN1CCc1ccccn1)CCN(Cc1ccc(Cl)cc1)C2`, for which affinity was put at a Ki of 2.41 µM.

Turning to `Cc1ccc(CN2CCc3c(c(=O)n(CC4CCCN(C5CCCC5)C4)c(=O)n3Cc3c(F)cccc3F)C2)c(C)c1` (centres undefined), the Ki was 2.58 µM.

Take `COc1cccc(-n2c(=O)c3c(n(Cc4c(F)cccc4F)c2=O)CN(CCc2c[nH]c4ccccc24)CC3)c1`: the Ki is 2.2 µM.

`CCc1ccc(CN2CCc3c(c(=O)n(CCN(C)C)c(=O)n3Cc3c(F)cccc3F)C2)cc1`: affinity was put at a Ki of 1.4 µM.

In the case of `Cc1c(CN2CCc3c(c(=O)n(CCN(C)CCc4ccccn4)c(=O)n3Cc3ccccc3)C2)sc2ccccc12`, the Ki turned out to be 0.305 µM.

With `O=c1c2c(n(Cc3c(F)cccc3F)c(=O)n1C[C@H]1CCCN1CCc1ccccn1)CCN(Cc1ccc(Cl)cc1)C2`, the Ki came to 0.01 µM.

Molecule `CCSc1ccc(CN2CCc3c(c(=O)n(CCN(C)CCc4ccccn4)c(=O)n3Cc3c(F)cccc3F)C2)cc1` showed a Ki of 0.015 µM.

For `COc1cccc(-n2c(=O)c3c(n(Cc4c(F)cccc4F)c2=O)CN(Cc2ccccc2)CC3)c1`, the inhibition constant (Ki) was found to be 1.29 µM.

`CN(CCc1ccccn1)CCn1c(=O)c2c(n(Cc3c(F)cccc3F)c1=O)CCN(Cc1cccc(Cl)c1)C2`: affinity was put at a Ki of 0.85 µM.

Molecule `CN(CCc1ccccn1)CCn1c(=O)c2c(n(Cc3c(F)cccc3F)c1=O)CCN(Cc1nc3ccccc3n1C)C2` came in with a Ki of more than 10 µM.

In the case of `CN(CCc1ccccn1)CCn1c(=O)c2c(n(Cc3c(F)cccc3F)c1=O)CCN(Cc1ccc(Cl)cc1)C2`, the inhibition constant Ki was 0.017 µM.

`Cc1c(CN2CCc3c(c(=O)n(CCN(C)CCc4ccccn4)c(=O)n3Cc3c(F)cccc3F)C2)sc2ccccc12` had a Ki of 0.015 µM.

Take `CN(CCc1ccccn1)CCn1c(=O)c2c(n(Cc3c(F)cccc3F)c1=O)CCN(Cc1ccncc1)C2`: the Ki is more than 10 µM.

In turn, `CN(CCc1ccccn1)CCn1c(=O)c2c(n(Cc3c(F)cccc3F)c1=O)CCN(Cc1ccc(Cl)c(Cl)c1)C2` came in with a Ki of 0.255 µM.

The molecule `Cc1ccccc1CN1CCc2c(c(=O)n(CCN(C)CCc3ccccn3)c(=O)n2Cc2c(F)cccc2F)C1` came in with a Ki of 0.085 µM.

In turn, `Cc1ccc(CN2CCc3c(c(=O)n(CCN(C)Cc4ccccn4)c(=O)n3Cc3c(F)cccc3F)C2)c(C)c1` gave a Ki of 0.18 µM.

For `COc1cccc(-n2c(=O)c3c(n(Cc4c(F)cccc4F)c2=O)CNCC3)c1`, affinity was put at a Ki of 0.97 µM.

Molecule `COc1cccc(-n2c(=O)c3c(n(Cc4c(F)cccc4F)c2=O)CN(Cc2ccc(-n4ccnc4)cc2)CC3)c1` came in with a Ki of 0.54 µM.

`Cc1ccc(CN2CCc3c(c(=O)n(CC4CCCCN4C)c(=O)n3Cc3c(F)cccc3F)C2)c(C)c1` (centres undefined) returned an inhibition constant (Ki) of 1.71 µM.

For `CN(CCc1ccccn1)CCn1c(=O)c2c(n(Cc3c(F)cccc3F)c1=O)CCN(Cc1ccc(-n3ccnc3)cc1)C2`, the Ki is more than 10 µM.

As to `Cc1c(CN2CCc3c(c(=O)n(CCN(C)CCc4ccccn4)c(=O)n3Cc3c(F)cccc3C(F)(F)F)C2)sc2ccccc12`, the Ki is 0.01 µM.

In turn, `Cc1ccc(CN2CCc3c(c(=O)n(CC4CCCCN4C4CCCC4)c(=O)n3Cc3c(F)cccc3F)C2)c(C)c1` (centres undefined) returned an inhibition constant Ki of 0.52 µM.

`CSc1ccc(CN2CCc3c(c(=O)n(CCN(C)CCc4ccccn4)c(=O)n3Cc3c(F)cccc3F)C2)cc1` displayed a Ki of 0.01 µM.

Molecule `COc1cccc(-n2c(=O)c3c(n(Cc4c(F)cccc4F)c2=O)CN(Cc2ccncc2)CC3)c1` registered a Ki of 1.58 µM.

`Cc1ccc(CN2CCc3c(c(=O)n(CC4CCCN(Cc5ccccc5)C4)c(=O)n3Cc3c(F)cccc3F)C2)c(C)c1` (centres undefined) returned a Ki of 0.16 µM.

`O=c1c2c(n(Cc3c(F)cccc3F)c(=O)n1C[C@H]1CCCCN1CCc1ccccn1)CCN(Cc1ccc(Cl)cc1)C2` yielded a Ki of 0.03 µM.

`CN(CCc1ccccn1)CCn1c(=O)c2c(n(Cc3c(F)cccc3F)c1=O)CCN(CCc1c[nH]c3ccccc13)C2` yielded a Ki of 0.515 µM.

With `COc1ccc(CN2CCc3c(c(=O)n(CCN(C)CCc4ccccn4)c(=O)n3Cc3c(F)cccc3F)C2)cc1`, the affinity, expressed as Ki, was 0.1 µM.

Regarding `O=c1c2c(n(Cc3c(F)cccc3F)c(=O)n1C[C@H]1CCCN1Cc1ccccn1)CCN(Cc1ccc(Cl)cc1)C2`, the Ki came to 0.02 µM.

`Cc1c(CN2CCc3[nH]c(=O)n(CCN(C)CCc4ccccn4)c(=O)c3C2)sc2ccccc12` registered a Ki of more than 10 µM.

`Cc1c(CN2CCc3c(c(=O)n(CCN(C)CCc4ccccn4)c(=O)n3Cc3ccccc3F)C2)sc2ccccc12` gave a Ki of 0.08 µM.

With `Cc1ccc(CN2CCc3c(c(=O)n(CC4CCCN(Cc5ccccn5)C4)c(=O)n3Cc3c(F)cccc3F)C2)c(C)c1` (centres undefined), affinity was put at a Ki of 0.49 µM.

Regarding `CN(CCc1ccccn1)CCn1c(=O)c2c(n(Cc3c(F)cccc3F)c1=O)CCN(Cc1ccc(C(C)(C)C)cc1)C2`, the Ki was determined as 0.3 µM.

For `CN(CCc1ccccn1)CCn1c(=O)c2c(n(Cc3c(F)cccc3F)c1=O)CCN(Cc1ccccc1)C2`, the Ki worked out at 0.99 µM.

`CN(CCc1ccccn1)CCn1c(=O)c2c(n(Cc3c(F)cccc3F)c1=O)CCN(Cc1ccc(C(F)(F)F)cc1)C2` had a Ki of 0.03 µM.

Take `CN(C)[C@@H](Cn1c(=O)c2c(n(Cc3c(F)cccc3F)c1=O)CCN(Cc1ccc(Cl)cc1)C2)c1ccccc1`: the affinity, expressed as Ki, was 0.07 µM.

Turning to `Cc1c(CN2CCc3c(c(=O)n(CCN(C)CCc4ccccn4)c(=O)n3CC3CCCCC3)C2)sc2ccccc12`, the affinity corresponds to a Ki of 0.38 µM.

As to `CN(CCc1ccccn1)CCn1c(=O)c2c(n(Cc3c(F)cccc3F)c1=O)CCNC2`, the Ki is more than 10 µM.

On to `Cc1ccc(CN2CCc3c(c(=O)n(CC4CCCNC4)c(=O)n3Cc3c(F)cccc3F)C2)c(C)c1` (centres undefined), for which the Ki is 2.45 µM.

Regarding `CN[C@@H](Cn1c(=O)c2c(n(Cc3c(F)cccc3F)c1=O)CCN(Cc1ccc(Cl)cc1)C2)c1ccccc1`, the inhibition constant Ki amounted to 0.045 µM.

In the case of `CCc1ccc(CN2CCc3c(c(=O)n(CCN(C)CCc4ccccn4)c(=O)n3Cc3c(F)cccc3F)C2)cc1`, affinity was put at a Ki of 0.02 µM.

Molecule `Cc1ccc(CN2CCc3c(c(=O)n(CCN(C)CC(C)C)c(=O)n3Cc3c(F)cccc3F)C2)c(C)c1` gave a Ki of 1.8 µM.

As to `Cc1cc(Cl)ccc1CN1CCc2c(c(=O)n(CCN(C)CCc3ccccn3)c(=O)n2Cc2c(F)cccc2F)C1`, affinity was put at a Ki of 0.005 µM.

In turn, `COc1cccc(-n2c(=O)c3c(n(Cc4c(F)cccc4F)c2=O)CN(Cc2ccc(C)cc2)CC3)c1` displayed a Ki of more than 10 µM.

`Cc1ccc(CN2CCc3c(c(=O)n(CC4CCCCN4Cc4ccccn4)c(=O)n3Cc3c(F)cccc3F)C2)c(C)c1` (centres undefined) gave a Ki of 0.025 µM.

The molecule `Cc1ccc(CN2CCc3c(c(=O)n(CC4CCCCN4Cc4ccccc4)c(=O)n3Cc3c(F)cccc3F)C2)c(C)c1` (centres undefined) yielded a Ki of 0.945 µM.

`Cc1ccc(CN2CCc3c(c(=O)n(CC4CCCN(C)C4)c(=O)n3Cc3c(F)cccc3F)C2)c(C)c1` (centres undefined) came in with a Ki of more than 10 µM.

`Cc1ccc(CN2CCc3c(c(=O)n(CC4CCCN(CC(C)C)C4)c(=O)n3Cc3c(F)cccc3F)C2)c(C)c1` (centres undefined) displayed a Ki of more than 10 µM.

Turning to `Cc1ccc(CN2CCc3c(c(=O)n(CC4CCCCN4CC(C)C)c(=O)n3Cc3c(F)cccc3F)C2)c(C)c1` (centres undefined), affinity was put at a Ki of 2.59 µM.

In turn, `CN(CCc1ccccn1)CCn1c(=O)c2c(n(Cc3c(F)cccc3F)c1=O)CCN(Cc1ccc(S(C)(=O)=O)cc1)C2` displayed a Ki of 0.805 µM.

Consider `Cc1ccc(CN2CCc3c(c(=O)n(CCN(C)CCc4ccccn4)c(=O)n3Cc3c(F)cccc3F)C2)c(C)c1`, for which the inhibition constant (Ki) was found to be 0.005 µM.

`COc1cccc(-n2c(=O)c3c(n(Cc4c(F)cccc4F)c2=O)CN(Cc2ccccc2OC)CC3)c1` had a Ki of 0.98 µM.
